Screening results: PubChem BioAssay, several laboratories
An excerpt weighted towards active compounds, which were near 4.8% of everything screened.
PAFAH2 inh – inhibitors of human PAFAH2. Q99487. recombinant PAFAH2, FP-rhodamine activity probe, fluorescence polarization. inhibition, % at 3.39 µM. hit rate 0.99% among 340,000. AID 492956;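 active = inhibition above the mean over all tested compounds plus 3 SD, cut at about 30% in these data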;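 note: inhibitors block probe labeling of enzyme so polarization drops; 0% = enzyme with DMSO and 100% = wells lacking PAFAH2 protein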
PAFAH1B2 FP inh – blocks human PAF acetylhydrolase 1b catalytic subunit 2. recombinant PAFAH1B2, FP-rhodamine activity probe, fluorescence polarization. inhibition, % at 3.39 µM. hit rate 1.2% among 340,000;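 active = inhibition above the mean of all tested compounds plus 3 SD, cut at about 24% in these data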;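 note: 0% = enzyme with DMSO and 100% = wells lacking PAFAH1B2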
UCH37 DUB inh – human UCH37 deubiquitinating enzyme inhibition; hit rate 0.33% among 330,000; purified proteasome/UCH37, Ub-AMC cleavage fluorescence; AID 588478; inhibition, % (no concentration beside the values); Q9Y5K5;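 active = mean inhibition over replicate wells above about 20%, limit read from the data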;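 note: 0% = compound-free wells with enzyme and 100% = wells lacking proteasome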
Target sequence (Q9Y5K5 whole entry, looked up): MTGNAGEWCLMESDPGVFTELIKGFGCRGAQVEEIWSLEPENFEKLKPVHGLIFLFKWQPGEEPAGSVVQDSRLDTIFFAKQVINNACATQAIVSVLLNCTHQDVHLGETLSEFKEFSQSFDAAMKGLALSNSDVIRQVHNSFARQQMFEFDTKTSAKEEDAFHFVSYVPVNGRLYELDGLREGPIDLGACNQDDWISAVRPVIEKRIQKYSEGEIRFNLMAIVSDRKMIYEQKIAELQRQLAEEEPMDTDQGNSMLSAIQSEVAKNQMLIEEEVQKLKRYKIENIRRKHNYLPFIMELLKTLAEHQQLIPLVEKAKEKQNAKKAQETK
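System: Proteasome-associated human UCH37 deubiquitinase; Input: 0.15 nM proteasome in added enzyme buffer; Also added: Ub-AMC substrate from 1 µM stock; Incubation: 30 min compound-proteasome preincubation then 25 min substrate reaction, room temperature; Detection: fluorescence, ex 355 nm, em 460 nm; Read-out: % inhibition of Ub-AMC cleavage fluorescence; Benchmarks: no-proteasome and no-compound wells.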
pPAFAH FP inh – inhibitors of human plasma PAF acetylhydrolase (pPAFAH). Q13093. recombinant pPAFAH, FP-rhodamine probe fluorescence polarization. inhibition, % at 3.39 µM. hit rate 1.5% among 330,000. AID 463082;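 active = inhibition above the mean inhibition across the screen plus 3 SD, cut at about 25% in these data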;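 note: inhibitors block binding of the rhodamine activity-based probe so polarization drops; 0% = enzyme with DMSO and 100% = wells lacking pPAFAH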
GRIN3A LBD mod – NR3A (human) ligand-binding domain modulation | NR3A LBD differential scanning fluorimetry, Tm shift; 0% = protein alone, 100% = glycine-bound protein | Tm shift relative to glycine control, % at 25 µM | hit rate 2.5% among 340,000 | AID 1259313;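 active = melting temperature shift of at least 10% of the positive control shift, at one fixed dose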
PAFAH1B3 inh – inhibitors of human PAFAH1B3. Q15102. recombinant PAFAH1B3, FP-rhodamine probe, fluorescence polarization. inhibition, % at 3.39 µM. hit rate 0.28% among 340,000. AID 492972;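 active = inhibition above the screen-wide average of all tested compounds plus 3 SD, cut at about 25% in these data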;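 note: 0% = enzyme with DMSO only and 100% = wells lacking PAFAH1B3 protein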
Target sequence (Q15102 whole entry, looked up): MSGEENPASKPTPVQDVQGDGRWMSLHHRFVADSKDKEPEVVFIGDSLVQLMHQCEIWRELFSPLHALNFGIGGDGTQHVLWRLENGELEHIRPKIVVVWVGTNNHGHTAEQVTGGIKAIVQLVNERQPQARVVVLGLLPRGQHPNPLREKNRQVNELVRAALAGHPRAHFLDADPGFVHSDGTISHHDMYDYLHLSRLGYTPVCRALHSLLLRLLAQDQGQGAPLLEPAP
* = called active by the depositor; x = not tested or not shown.

SMILES	PAFAH2 inh	PAFAH1B2 FP inh	UCH37 DUB inh	pPAFAH FP inh	GRIN3A LBD mod	PAFAH1B3 inh
CSCSC1=C(C#N)C(c2ccc(Cl)cc2)C(C(C)=O)=C(C)N1 (centres undefined)	x	x	x	6	x	x
O=C(CN1CCN(S(=O)(=O)c2ccc(Br)cc2)CC1)Nc1ccc(F)cc1	6	28*	0	-2	-2	1
COc1ccc(-n2cc(-c3ccccc3)c3c(=O)[nH]cnc32)cc1	8	2	0	18	-6	-8
O=C(Nc1ccccc1)c1nc[nH]c1C(=O)NCCCCNC(=O)c1[nH]cnc1C(=O)Nc1ccccc1	-38	-7	-1	5	7	11
CC(=N/N=C1/NC(=O)C(Cc2ccccc2)S1)c1ccccc1 (centres undefined)	x	x	1	x	x	x
C#CCOCCOCCOCCNc1nc(N2CCN(C(=O)CCCCCCCCCCNC(=O)[C@H](CCCCN)n3cc(C)nn3)CC2)nc(N2CCN(C(=O)CCCCCCCCCCNC(=O)[C@@H]([C@H](C)CC)n3cc(CCCCCN)nn3)CC2)n1	-6	-4	x	0	x	21
Cc1cc(C)nc(NNS(=O)(=O)c2ccc(F)c(Cl)c2)n1	2	1	x	1	1	-3
CC(OC(=O)c1ccc(Cl)c(S(N)(=O)=O)c1)C(=O)NCc1ccc2c(c1)OCO2 (centres undefined)	-1	5	1	3	14*	-3
CC(Cc1ccccc1)=NNC(=O)C1CCCCC1	x	x	3	x	x	x
CCOc1ccc2nc(SCC(=O)N3CCCCCC3)c(C#N)cc2c1	-14	-1	0	2	-2	0
N#CC1=C(c2ccccc2)/C(=C/c2ccccc2)OC1=O	18	11	x	2	27*	18
COc1cc(/C=C2/SC(=Nc3ccc(O)cc3)NC2=O)ccc1O	-1	3	8	7	27*	-4
Nc1ccc(Br)c2c1C(=O)c1ccccc1C2=O	x	x	7	25*	-3	x
O=C(COC(=O)/C=C/c1cccc(Cl)c1)NCCC1=CCCCC1	14	4	1	7	17*	4
Cc1cc(C)n(CCc2nc(-c3ccc(C(C)(C)C)cc3)cs2)n1	0	-3	5	5	12*	4
O=C(Cc1ccc(F)cc1)NN=Cc1ccccn1	x	x	2	x	x	x
CCOc1cc(C=NNC(=O)c2nnn(-c3nonc3N)c2C)ccc1OCc1ccc(F)cc1	x	x	-161	x	x	x
Cc1ccc(C)n1-c1ccc(C(=O)NN=Cc2ccncc2)cc1	x	x	6	x	x	x
Cc1[nH]n(-c2ccccc2)c(=O)c1C(C[N+](=O)[O-])c1ccc(F)cc1 (centres undefined)	0	9	10	4	0	-9
CCOc1ccc(/C=C/c2nc(C#N)c(NCCCOC)o2)cc1	-3	2	-403	28*	-2	15
O=C(NNS(=O)(=O)c1ccc(Br)cc1)C1CCCCC1	7	28*	2	1	-1	6
NC(CCN1CCCCC1)=NO	x	x	6	x	x	x
Cc1ccccc1NS(=O)(=O)c1ccc(OCCNS(C)(=O)=O)cc1	0	-6	-3	32*	-1	1
Cc1ccc(-n2c(SCC(=O)NCc3ccco3)nc3c(sc4ccccc43)c2=O)cc1	4	-6	-5	4	10*	1
CCOc1cc(S(=O)(=O)Nc2cc(C)cc(C)c2)ccc1Cl	-1	2	3	6	11*	-9
SMILES	PAFAH2 inh	PAFAH1B2 FP inh	UCH37 DUB inh	pPAFAH FP inh	GRIN3A LBD mod	PAFAH1B3 inh
COc1cc(/C=C/C(=O)OCC(=O)Nc2ccccc2Sc2ccc(Cl)cc2)ccc1O	14	3	-19	24	15*	-3
CCOc1ccc(C=NNC(=O)c2cc3ccccc3cc2OC)cc1	x	x	-12	x	x	x
O=C(Oc1c(-c2ccccc2)c(=O)n2c3c(cccc13)CC2)c1ccccc1	x	x	-4	26*	-3	x
O=[N+]([O-])c1cc(-c2csc(NCCc3nc4cc(C(F)(F)F)ccc4n3CCCO)n2)ccc1Cl	-4	32*	0	13	17*	-1
COC(=O)c1[nH]c2ccccc2c1NC(=O)Oc1ccccc1	-2	0	-20	-5	17*	4
COc1ccc2cc(/C=N/NC(=O)CN(c3ccccc3C)S(=O)(=O)c3ccccc3)c(Cl)nc2c1	-11	-3	x	0	11*	6
COc1ccccc1NS(=O)(=O)c1cccc(NC(=O)Nc2cccc(Cl)c2)c1	-141	-73	3	-44	23*	-123
O=[N+]([O-])c1cc(S(=O)(=O)Nc2ccc(Cl)cc2)ccc1N/N=C/c1ccncc1	2	1	x	-1	12*	4
NC(=NCCc1ccc(Cl)cc1)NS(=O)(=O)c1ccccc1	6	54*	5	1	1	6
Cc1ccn2cc(-c3ccc(NC(=O)c4ccco4)cc3)nc2c1	0	-1	4	-1	29*	6
Cc1ccc(-c2cc(N)n(-c3ccc(C)cc3)n2)cc1	4	7	1	10	-10	2
O=C(CC1C=Cc2ccccc2N1C(=O)c1ccccc1)c1ccccc1 (centres undefined)	0	4	x	3	10*	11
CC(=NNC(=O)COc1ccc2ccccc2c1)c1cccs1	x	x	6	x	x	x
O=C(Nc1ccccc1)N1CC=C(c2ccc(F)cc2)CC1	-2	3	1	5	21*	1
COc1cccc(C=NNC(=O)CCn2nnc3ccccc32)c1	x	x	4	x	x	x
COc1cc(O)ccc1C=NNC(=O)c1ccc([N+](=O)[O-])cc1	x	x	5	x	x	x
COc1ccc(-c2nn(-c3ccccc3)cc2/C=N/NC(=O)c2cccc(S(=O)(=O)Nc3ccccc3Cl)c2)cc1	-71	0	x	-27	22*	-5
O=C(/C=C/c1ccco1)Nc1ccc(-c2nc3ccccc3[nH]2)cc1	-16	-10	-12	-3	30*	-14
Cc1noc(NS(=O)(=O)c2ccc(N/C=C\C(=O)c3ccncc3)cc2)c1C	5	9	19	-2	3	6
O=c1[nH][nH]c(-c2ccccc2)c1-c1ccccc1	3	25*	0	x	-1	12
S=c1[nH]nc(C2CCCCC2)n1N=C/C(Cl)=C\c1ccccc1	x	x	2	x	x	x
CCOC(=O)C(=NNc1ccc(Cl)cc1)S(=O)(=O)c1ccc(Cl)cc1	x	x	2	x	x	x
CCOc1cc(NC(=O)c2ccco2)c(OCC)cc1NC(=O)c1ccco1	-11	-5	-139	4	1	2
O=S(=O)(c1ccc(F)cc1)N1CCC2(CC1)OCCN2S(=O)(=O)c1cccs1	8	28*	5	14	-2	1
COc1ccc(-c2nn(C)c3sc(C(=O)NCc4ccco4)cc23)cc1OC	-42	-19	-71	-31	2	-25
SMILES	PAFAH2 inh	PAFAH1B2 FP inh	UCH37 DUB inh	pPAFAH FP inh	GRIN3A LBD mod	PAFAH1B3 inh
O=C(CCn1nnc2ccccc21)Nc1nnc(COc2ccccc2F)s1	2	18	2	0	-1	1
CC(C)(C)OC(=O)N1CCN(C(=O)c2[nH]cnc2C(=O)Nc2ccc(Cl)cc2)CC1	2	4	2	0	-8	0
Oc1cc2c(cc1O)[C@H]1c3ccc(O)c(O)c3OC[C@@]1(O)C2	15	2	x	-1	1	5
O=C(CS(=O)(=O)c1c[nH]c2ccccc12)NC1CCCCC1	5	5	5	-2	1	5
O=C(COc1ccccc1[N+](=O)[O-])NN=Cc1ccc[nH]1	x	x	4	x	x	x
O=C1CCC/C=C\C[C@@H](CC(=O)N(CCO)Cc2ccccc2)C(=O)N[C@H](Cc2c[nH]c3ccccc23)CO1	10	5	3	-4	2	5
CC(=O)Nc1nc2cc3c(cc2s1)OCO3	2	6	1	3	-1	-3
